Source: ChEMBL document CHEMBL1926642, “Relevance of the C-5 position to schweinfurthin induced cytotoxicity” (2011)

How the values were obtained:
Type in all cases: functional
[1] = tested on: CCRF-CEM; test: Growth inhibition of human CCRF-CEM cells after 48 hrs by sulforhodamine B assay; details: for TGI: read-out: pTGI (converted)
[2] = tested on: HL-60(TB); test: Growth inhibition of human HL-60(TB) cells after 48 hrs by sulforhodamine B assay; details: HL-60, 48 h; for CC50: read-out: pLC50 (the source's name) (converted); for TGI: read-out: pTGI (converted)
Summary of the method: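 Run in the NCI 60 cell-line screen as the full 5-dose assay that follows initial single-dose testing; GI50 is read from the dose series.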

[3] = tested on: MOLT-4; test: Growth inhibition of human MOLT4 cells after 48 hrs by sulforhodamine B assay; details: MOLT-4, 48 h; for TGI: read-out: pTGI (converted)
[4] = tested on: RPMI-8226; test: Growth inhibition of human RPMI8226 cells after 48 hrs by sulforhodamine B assay; details: RPMI-8226, 48 h; for TGI: read-out: pTGI (converted)
[5] = tested on: NCI-H226; test: Growth inhibition of human NCI-H226 cells after 48 hrs by sulforhodamine B assay; details: NCI-H226, 48 h; for TGI: read-out: pTGI (converted)
[6] = tested on: NCI-H23; test: Growth inhibition of human NCI-H23 cells after 48 hrs by sulforhodamine B assay; details: NCI-H23, 48 h; for TGI: read-out: pTGI (converted)
[7] = tested on: NCI-H322M; test: Growth inhibition of human NCI-H322M cells after 48 hrs by sulforhodamine B assay; details: for TGI: read-out: pTGI (converted)
[8] = tested on: NCI-H522; test: Growth inhibition of human NCI-H522 cells after 48 hrs by sulforhodamine B assay; details: NCI-H522, 48 h; for TGI: read-out: pTGI (converted)
[9] = tested on: HCC 2998; test: Growth inhibition of human HCC2998 cells after 48 hrs by sulforhodamine B assay; details: HCC 2998, 48 h; for TGI: read-out: pTGI (converted)
[10] = tested on: HCT-116; test: Growth inhibition of human HCT116 cells after 48 hrs by sulforhodamine B assay; details: HCT-116, 48 h; for TGI: read-out: pTGI (converted)
[11] = tested on: HCT-15; test: Growth inhibition of human HCT15 cells after 48 hrs by sulforhodamine B assay; details: HCT-15, 48 h; for TGI: read-out: pTGI (converted)
[12] = tested on: SF-268; test: Growth inhibition of human SF268 cells after 48 hrs by sulforhodamine B assay; details: SF-268, 48 h; for TGI: read-out: pTGI (converted)
[13] = tested on: SF-539; test: Growth inhibition of human SF539 cells after 48 hrs by sulforhodamine B assay; details: SF-539, 48 h; for TGI: read-out: pTGI (converted)
[14] = tested on: SNB-19; test: Growth inhibition of human SNB19 cells after 48 hrs by sulforhodamine B assay; details: SNB-19, 48 h; for TGI: read-out: pTGI (converted)
[15] = tested on: LOX IMVI; test: Growth inhibition of human LOXIMVI cells after 48 hrs by sulforhodamine B assay; details: for TGI: read-out: pTGI (converted)
[16] = tested on: Malme-3M; test: Growth inhibition of human MALME-3M cells after 48 hrs by sulforhodamine B assay; details: for TGI: read-out: pTGI (converted)
[17] = tested on: SK-MEL-2; test: Growth inhibition of human SK-MEL-2 cells after 48 hrs by sulforhodamine B assay; details: SK-MEL-2, 48 h; for TGI: read-out: pTGI (converted)
[18] = tested on: SK-MEL-28; test: Growth inhibition of human SK-MEL-28 cells after 48 hrs by sulforhodamine B assay; details: SK-MEL-28, 48 h; for CC50: read-out: pLC50 (the source's name) (converted); for TGI: read-out: pTGI (converted)
[19] = tested on: UACC-62; test: Growth inhibition of human UACC62 cells after 48 hrs by sulforhodamine B assay; details: UACC-62, 48 h; for TGI: read-out: pTGI (converted)
[20] = tested on: OVCAR-3; test: Growth inhibition of human OVCAR3 cells after 48 hrs by sulforhodamine B assay; details: OVCAR-3, 48 h; for TGI: read-out: pTGI (converted)
[21] = tested on: OVCAR-4; test: Growth inhibition of human OVCAR4 cells after 48 hrs by sulforhodamine B assay; details: OVCAR-4, 48 h; for TGI: read-out: pTGI (converted)
[22] = tested on: OVCAR-5; test: Growth inhibition of human OVCAR5 cells after 48 hrs by sulforhodamine B assay; details: OVCAR-5, 48 h; for TGI: read-out: pTGI (converted)
[23] = tested on: NCI/ADR-RES; test: Growth inhibition of human NCI/ADR-RES cells after 48 hrs by sulforhodamine B assay; details: for TGI: read-out: pTGI (converted)
[24] = tested on: SK-OV-3; test: Growth inhibition of human SKOV3 cells after 48 hrs by sulforhodamine B assay; details: SK-OV-3, 48 h; for TGI: read-out: pTGI (converted)
[25] = tested on: A498; test: Growth inhibition of human A498 cells after 48 hrs by sulforhodamine B assay; details: A498, 48 h; for TGI: read-out: pTGI (converted)
[26] = tested on: ACHN; test: Growth inhibition of human ACHN cells after 48 hrs by sulforhodamine B assay; details: for TGI: read-out: pTGI (converted)
[27] = tested on: RXF 393; test: Growth inhibition of human RXF393 cells after 48 hrs by sulforhodamine B assay; details: RXF 393, 48 h; for TGI: read-out: pTGI (converted)
[28] = tested on: SN12C; test: Growth inhibition of human SN12C cells after 48 hrs by sulforhodamine B assay; details: for TGI: read-out: pTGI (converted)
[29] = tested on: MDA-MB-231; test: Growth inhibition of human MDA-MB-231/ATCC cells after 48 hrs by sulforhodamine B assay; details: MDA-MB-231, 48 h; for CC50: read-out: pLC50 (the source's name) (converted); for TGI: read-out: pTGI (converted)
[30] = Growth inhibition of human Hs 578T cells after 48 hrs by sulforhodamine B assay; details: for CC50: read-out: pLC50 (the source's name) (converted); for TGI: read-out: pTGI (converted)
[31] = tested on: T47D; test: Growth inhibition of human T47D cells after 48 hrs by sulforhodamine B assay; details: for TGI: read-out: pTGI (converted)
[32] = tested on: MDA-MB-468; test: Growth inhibition of human MDA-MB-468 cells after 48 hrs by sulforhodamine B assay; details: MDA-MB-468, 48 h; for TGI: read-out: pTGI (converted)

COc1cc(/C=C/c2cc(F)c3c(c2)C[C@@H]2C(C)(C)[C@H](O)CC[C@@]2(C)O3)cc(O)c1C/C=C(\C)CCC=C(C)C
GI50 [1]: 1.86 µM
LC50 [1]: > 100 µM
TGI [1]: 4.37 µM
GI50 [2]: 1.82 µM
CC50 [2]: > 100 µM
TGI [2]: 5.5 µM
GI50 [3]: 2.04 µM
LC50 [3]: > 100 µM
TGI [3]: 6.46 µM
GI50 [4]: 2.04 µM
LC50 [4]: > 100 µM
TGI [4]: 4.79 µM
GI50 [5]: 18.6 µM
LC50 [5]: > 100 µM
TGI [5]: 45.7 µM
GI50 [6]: 2.09 µM
LC50 [6]: 20.9 µM
TGI [6]: 5.25 µM
GI50 [7]: 34.7 µM
LC50 [7]: > 100 µM
TGI [7]: > 100 µM
GI50 [8]: 2.19 µM
LC50 [8]: 30.9 µM
TGI [8]: 6.92 µM
GI50 [9]: 12.9 µM
LC50 [9]: 56.2 µM
TGI [9]: 26.9 µM
GI50 [10]: 2.45 µM
LC50 [10]: 20.4 µM
TGI [10]: 6.03 µM
GI50 [11]: 12.3 µM
LC50 [11]: 66.1 µM
TGI [11]: 28.8 µM
GI50 [12]: 10.5 µM
LC50 [12]: 63.1 µM
TGI [12]: 25.7 µM
GI50 [13]: 3.89 µM
LC50 [13]: 43.7 µM
TGI [13]: 14.1 µM
GI50 [14]: 12.6 µM
LC50 [14]: 55 µM
TGI [14]: 26.3 µM
GI50 [15]: 1.38 µM
LC50 [15]: 6.17 µM
TGI [15]: 2.88 µM
GI50 [16]: 14.8 µM
LC50 [16]: 89.1 µM
TGI [16]: 36.3 µM
GI50 [17]: 15.5 µM
LC50 [17]: 75.9 µM
TGI [17]: 33.9 µM
GI50 [18]: 12 µM
CC50 [18]: 56.2 µM
TGI [18]: 25.7 µM
GI50 [19]: 14.1 µM
LC50 (50% lethal concentration) [19]: 63.1 µM
TGI [19]: 29.5 µM
GI50 [20]: 12 µM
LC50 [20]: 58.9 µM
TGI [20]: 26.9 µM
GI50 [21]: 12.6 µM
LC50 [21]: > 100 µM
TGI [21]: 37.2 µM
GI50 [22]: 19.1 µM
LC50 [22]: > 100 µM
TGI [22]: 70.8 µM
GI50 [23]: 3.89 µM
LC50 [23]: 50.1 µM
TGI [23]: 14.1 µM
GI50 [24]: 17 µM
LC50 [24]: 57.5 µM
TGI [24]: 30.9 µM
GI50 [25]: 28.8 µM
LC50 [25]: > 100 µM
TGI [25]: > 100 µM
GI50 [26]: 11.7 µM
LC50 [26]: 58.9 µM
TGI [26]: 26.3 µM
GI50 [27]: 1.82 µM
LC50 (50% lethal concentration) [27]: 10 µM
TGI [27]: 4.27 µM
GI50 [28]: 14.5 µM
LC50 [28]: > 100 µM
TGI [28]: 39.8 µM
GI50 [29]: 6.61 µM
CC50 [29]: 97.7 µM
TGI [29]: 26.9 µM
GI50 [30]: 8.71 µM
CC50 [30]: > 100 µM
TGI [30]: > 100 µM
GI50 [31]: 12.3 µM
LC50 [31]: 77.6 µM
TGI [31]: 30.9 µM
GI50 [32]: 6.61 µM
LC50 [32]: 45.7 µM
TGI [32]: 20 µM

COc1cc(/C=C/c2cc3c(c(SC)c2)O[C@]2(C)CC[C@@H](O)C(C)(C)[C@H]2C3)cc(O)c1C/C=C(\C)CCC=C(C)C
GI50 [1]: 5.62 µM
LC50 [1]: > 100 µM
TGI [1]: > 100 µM
GI50 [2]: 5.13 µM
CC50 [2]: > 100 µM
TGI [2]: 36.3 µM
GI50 [3]: 4.27 µM
LC50 [3]: > 100 µM
TGI [3]: 100 µM
GI50 [4]: 2.34 µM
LC50 [4]: > 100 µM
TGI [4]: 8.91 µM
GI50 [5]: 15.1 µM
LC50 [5]: > 100 µM
TGI [5]: 39.8 µM
GI50 [6]: 11.5 µM
LC50 [6]: > 100 µM
TGI [6]: 36.3 µM
GI50 [7]: 51.3 µM
LC50 [7]: > 100 µM
TGI [7]: > 100 µM
GI50 [8]: 12 µM
LC50 [8]: 93.3 µM
TGI [8]: 33.1 µM
GI50 [9]: 12 µM
LC50 [9]: > 100 µM
TGI [9]: 38.9 µM
GI50 [10]: 6.46 µM
LC50 [10]: 53.7 µM
TGI [10]: 20.9 µM
GI50 [11]: 2.95 µM
LC50 [11]: 72.4 µM
TGI [11]: 8.91 µM
GI50 [12]: 7.41 µM
LC50 [12]: > 100 µM
TGI [12]: 61.7 µM
GI50 [13]: 3.98 µM
LC50 [13]: > 100 µM
TGI [13]: 41.7 µM
GI50 [14]: 28.2 µM
LC50 [14]: > 100 µM
TGI [14]: > 100 µM
GI50 [15]: 4.37 µM
LC50 [15]: 47.9 µM
TGI [15]: 13.2 µM
GI50 [16]: 30.9 µM
LC50 [16]: > 100 µM
TGI [16]: > 100 µM
GI50 [17]: 12.6 µM
LC50 [17]: 69.2 µM
TGI [17]: 29.5 µM
GI50 [18]: 12.3 µM
CC50 [18]: > 100 µM
TGI [18]: 34.7 µM
GI50 [19]: 7.08 µM
LC50 (50% lethal concentration) [19]: > 100 µM
TGI [19]: 28.8 µM
GI50 [20]: 5.89 µM
LC50 [20]: 43.7 µM
TGI [20]: 18.2 µM
GI50 [21]: 23.4 µM
LC50 [21]: > 100 µM
TGI [21]: > 100 µM
GI50 [22]: 22.9 µM
LC50 [22]: > 100 µM
TGI [22]: 57.5 µM
GI50 [23]: 11 µM
LC50 [23]: > 100 µM
TGI [23]: 38 µM
GI50 [24]: 7.94 µM
LC50 [24]: > 100 µM
TGI [24]: 43.7 µM
GI50 [25]: 4.57 µM
LC50 [25]: 67.6 µM
TGI [25]: 22.4 µM
GI50 [26]: 10.7 µM
LC50 [26]: > 100 µM
TGI [26]: > 100 µM
GI50 [27]: 1.55 µM
LC50 (50% lethal concentration) [27]: 17.8 µM
TGI [27]: 4.47 µM
GI50 [28]: 10.5 µM
LC50 [28]: > 100 µM
TGI [28]: 32.4 µM
GI50 [29]: 3.39 µM
CC50 [29]: 56.2 µM
TGI [29]: 14.5 µM
GI50 [30]: 2.4 µM
CC50 [30]: > 100 µM
TGI [30]: 19.5 µM
GI50 [31]: 14.5 µM
LC50 [31]: > 100 µM
TGI [31]: 67.6 µM
GI50 [32]: 4.57 µM
LC50 [32]: 87.1 µM
TGI [32]: 20 µM
